# Screening data (PubChem)
# Many of the other results were omitted from the sample, so hits are more common in it than they were.
# FLuc stim CS: affects firefly luciferase, flagging false hits in luciferase stimulation screens | P08659 | ATPlite luciferase biochemical, luminescence, 10 min; 0 = ATP-free wells, 1 = DMSO control | activation factor at 10 µM | 200,000 tested, under 10 active;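 active means luciferase activation factor, scaled between plate controls, of at least 2 with compound at 10 µM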
# Target sequence (P08659 whole entry, looked up): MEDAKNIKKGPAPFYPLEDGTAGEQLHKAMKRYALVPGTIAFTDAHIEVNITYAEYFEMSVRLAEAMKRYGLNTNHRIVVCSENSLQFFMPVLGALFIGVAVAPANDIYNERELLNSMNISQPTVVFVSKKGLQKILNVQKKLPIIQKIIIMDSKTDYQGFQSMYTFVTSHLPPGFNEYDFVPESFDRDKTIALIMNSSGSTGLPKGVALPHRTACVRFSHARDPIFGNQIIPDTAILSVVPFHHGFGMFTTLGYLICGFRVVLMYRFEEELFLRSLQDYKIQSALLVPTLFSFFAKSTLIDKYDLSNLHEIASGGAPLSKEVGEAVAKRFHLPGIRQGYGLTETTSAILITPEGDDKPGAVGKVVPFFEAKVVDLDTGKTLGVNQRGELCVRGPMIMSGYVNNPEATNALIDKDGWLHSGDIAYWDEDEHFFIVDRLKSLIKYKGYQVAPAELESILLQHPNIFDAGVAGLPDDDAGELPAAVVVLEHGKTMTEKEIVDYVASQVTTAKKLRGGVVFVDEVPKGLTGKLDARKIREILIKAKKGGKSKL
#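 assay system = Luciferase/luciferin detection reagent, cell-free biochemical luciferase assay | also added = ATP substrate | times = 10 min post-reagent at room temperature | measured by = luminescence from luciferase reaction | measure = luciferase activation, seen as luminescence increase over controls | benchmarks = low control with PBS replacing ATP, high control enzyme plus ATP without compound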
# ABCG2 inh: inhibitors of human ABCG2 transporter, ABCB1 counter-screen | Q9UNQ0 | IgMXP3 cells, JC-1 efflux, flow cytometry | inhibition, % at 6.6 µM | 190,000 tested, 0.1% active | AID 1325;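 active means inhibition above 80%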;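 further: 0% = DMSO and 100% = nicardipine control wells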
#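 Read-out basis: Efflux inhibition in percent versus controls | Test system: ABCG2 IgMXP3 and barcoded ABCB1 CCRF-Adr cell mix | Quantity: 3 million cells/mL in well | Schedule: 10 min at 25 °C | Control set: Nicardipine as high control, DMSO as low control | Reagent: JC-1 as fluorescent efflux pump substrate | Signal: Flow cytometry of retained JC-1 fluorescence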
# ABCB6 inh MLPCN: human ABCB6 transporter inhibition | Q9NP58 | K562-ABCB6 porphyrin accumulation, flow cytometry, 1 h; active compounds read low | fluorescence ratio to DMSO, % at 10 µM | 360,000 tested, 0.19% active | AID 602162;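 active means fluorescence ratio to DMSO below 75%, the collection mean minus 3 SD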;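 further: signal is porphyrin accumulated inside mitochondria; 100% equals median channel fluorescence of DMSO control wells; lower ratio means ABCB6 inhibition with less porphyrin fluorescence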
# Diaph act CS: activates diaphorase or chemically reduces, flagging diaphorase assay artifacts; Diaphorase/resazurin coupled assay, resorufin fluorescence, 16 min; active compounds read high; 1 = vehicle wells, 0 = NADH-free wells; AID 1229; 190,000 tested, 0.005% active; activation factor at 20 µM;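 active means diaphorase activity raised at least twofold by the compound at 20 µM; inactive means activation factor below 2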
#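 Measured by – red resorufin fluorescence at 544/590 nm excitation/emission · Test system – Clostridium kluyveri diaphorase, purified enzyme · Incubation – reaction time 16 min, room temperature · Buffer or medium – 50 mM HEPES pH 7.4 with 4.542 mM MgCl2, 0.005% Tween 20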
# FLuc inhib CS: counter-screen for luciferase assay inhibitors: firefly luciferase inhibition; P08659; inhibition, % at 10 µM; 200,000 tested, 1.5% active; AID 1006; ATPLite firefly luciferase biochemical luminescence, 10 min;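 active means inhibition above about 50% when tested at 10 µM, limit read from the data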
# ABCB1 block: human ABCB1 inhibition, ABCG2 as counter-screen | AID 1326 | CCRF-Adr cells, JC-1 efflux, flow cytometry | inhibition, % at 6.6 µM | P08183 | 190,000 tested, 0.067% active; in the data active means inhibition above about 40%;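 further: 0% = vehicle and 100% = reference inhibitor; higher value means more JC-1 retained so stronger ABCB1 efflux block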
# * hit, by the source's call; i = inactive; · = not tested or not shown.
SMILES,FLuc stim CS,ABCG2 inh,ABCB6 inh MLPCN,Diaph act CS,FLuc inhib CS,ABCB1 block
Cc1csc(NC(=O)c2ccc(N3CCCC3=O)cc2)n1,0.1,2.0,86.0,1.1,89.2*,0.4
CCc1ccc2nc3n[nH]c(N)c3cc2c1,0.3,2.2,99.0,0.9,70.3*,0.2
CCc1ccc(C(=O)/C=C/c2cnn(C)c2C)s1,0.1,21.2,99.0,0.9,85.7*,1.5
COc1ccc2oc(-c3ccco3)cc(=O)c2c1,0.4,25.9,103.0,1.1,58.8*,0.9
O=C(Nc1ccc(N2CCCCCC2)cc1)c1ccccc1Cl,0.9,2.8,95.0,0.8,7.6,0.3
O=c1c2ccccc2nnn1CSc1nnc2sc3ccccc3n12,0.4,2.7,·,0.8,57.7*,0.8
COc1ccc2sc(NC(=O)c3ccco3)nc2c1,0.1,5.5,109.0,0.8,88.3*,0.5
Cn1cccc1CC(=O)N/N=C\c1c2ccccc2cc2ccccc12,1,2.1,73.0*,0.7,-3.5,0.3
COc1ccc(NC(=O)c2cc(-c3ccccc3OC)on2)cc1,0.9,3.6,98.0,0.8,5.0,0.7
O=C(/C=C/Nc1cccc(O)c1)c1ccccc1,0.1,6.2,104.0,0.9,94.7*,1.3
O=C(Nc1ccnn1C1CCN(Cc2cccc(OCCO)c2)CC1)C1CCOC1 (centres undefined),·,·,94.0,·,·,·
Cc1ccc(-c2nc3cc(N)ccc3o2)c(C)c1,0.2,-1.1,101.0,0.9,78.3*,-0.3
CCOc1ccc(-c2cc(C(=O)O)c3ccccc3n2)cc1,0.1,3.5,102.0,0.9,94.7*,0.1
CCC(=O)Nc1cc2nn(-c3ccccc3)nc2cc1Cl,0.3,6.2,92.0,1.1,73.8*,0.3
Clc1ccc(-c2cn3cccnc3n2)cc1,0.6,7.7,104.0,0.9,35.7,-0.8
O=c1c2c(nc3cc(-c4ccc(F)cc4)[nH]n13)CCC2,0.5,-0.5,96.0,0.9,51.0*,-0.6
CCOC(=O)Cc1cc(=O)n2[nH]c(-c3ccc(C)cc3)cc2n1,0.5,2.0,101.0,0.7,53.7*,0.3
O=C1c2ccccc2C(=O)N1CCc1csc(-c2cccc(Cl)c2)n1,1,1.2,95.0,0.7,-3.1,0.3
COC(=O)c1ccc(-c2ccc(Cl)cc2)nc1C,0.5,9.4,98.0,0.9,50.5*,0.1
O=C(NN=Cc1ccccc1Cl)c1ccccc1,·,·,97.0,·,·,·
COc1ccc2nc(NC(=S)NC(=O)c3ccco3)sc2c1,0.2,9.0,97.0,1,75.5*,0.6
CC(OC(=O)Cc1c[nH]c2ccccc12)C(=O)NC1CCCCC1C (centres undefined),·,·,100.0,·,·,·
O=C(Nc1cccc(OC(F)(F)F)c1)C1Cc2c(-c3ccc(Cl)cc3)ccnc2O1 (centres undefined),·,·,91.0,·,·,·
C[C@H](CO)N1C[C@H](C)[C@@H](CN(C)C(=O)OCc2ccccc2)OCc2cn(nn2)CCCC1=O,·,·,98.0,·,·,·
C/C(=N\NC(=O)COc1ccc(C)cc1C(C)C)c1ccc(-n2ccnc2)cc1,0.6,33.5,100.0,1,42.7,2.1
SMILES,FLuc stim CS,ABCG2 inh,ABCB6 inh MLPCN,Diaph act CS,FLuc inhib CS,ABCB1 block
Cc1ccc(/C=C/c2nnc(-c3cccs3)o2)cc1,0.5,4.5,102.0,0.9,50.9*,0.8
O=C(Nc1nc(-c2ccccn2)cs1)C1CC1,1,1.1,98.0,0.8,3.1,0.1
CCN(Cc1nc2cc(OC)c(OC)cc2c(=O)[nH]1)C(=O)c1ccc(S(=O)(=O)N(C)C)cc1,1,5.7,97.0,0.9,0.6,0.9
Cc1ccc(/C=C(\C#N)C(=O)Nc2ccccn2)o1,0.3,1.0,96.0,0.8,67.5*,-0.3
NC(N)=NCC(O)CN(c1ccccc1)c1ccccc1 (centres undefined),·,·,101.0,·,·,·
COc1cccc(CN(C)C(=O)c2ccccc2SCC(=O)N2CCCC2)c1,·,·,100.0,·,·,·
Cc1ccc(C)c(S(=O)(=O)NCC(=O)Nc2ccc3c(c2)OCO3)c1,·,·,100.0,·,·,·
O=C(NC(=S)Nc1nc2ccccc2s1)c1ccco1,0.2,-6.1,100.0,0.8,79.6*,-1.5
Cc1ccc(C(=O)/C=C/Nc2cccc(O)c2)cc1,0,1.8,98.0,0.8,95.7*,0.4
CCC1CCCCN1C(=O)c1cc(S(=O)(=O)N2CCOCC2)ccc1C (centres undefined),·,·,104.0,·,·,·
O=C(N/N=C/c1ccc2c(c1)OCO2)c1ccccn1,0.1,7.3,95.0,0.9,87.8*,0.6
CCOC(=O)C1(C)CCCN(C(=O)COc2ccccc2)C1 (centres undefined),·,·,102.0,·,·,·
CN1/C(=C\C(=O)c2cccnc2)Sc2ccccc21,0.5,4.6,159.0,1,54.7*,0.5
CC1=NN(c2nc3ccccc3[nH]2)C(=O)/C1=C/N(C)C,0.1,16.7,97.0,1,93.9*,-0.9
O=[N+]([O-])c1ccc(O)c(/C=N/NC2=NS(=O)(=O)c3ccccc32)c1,0.3,-0.2,107.0,0.8,68.8*,-0.1
O=C(CCCOc1ccc(Br)cc1)NNC(=O)c1ccncc1,·,·,100.0,·,·,·
O=Cc1c(-c2ccc(F)cc2)nc2ccccn12,1,2.9,99.0,1.1,3.0,0.8
CCCOc1ccc(C(=O)Nc2ccc(Cl)cn2)cc1,0.5,0.1,100.0,0.9,53.3*,0.1
CCOc1ccc(/C=N/Nc2ccccn2)cc1OC,0.4,23.3,99.0,0.9,58.3*,-0.1
O=C1N=C(N2CCN(c3ccccc3)CC2)S/C1=C\c1ccco1,0.4,6.0,103.0,0.7,60.6*,0.6
COc1ccc2c(=O)c(-c3nc(C)cs3)coc2c1,0.2,2.5,95.0,0.9,77.6*,0.3
C=CCn1c(SCC(=O)Nc2ccc(O)cc2)nc2sc(CC)cc2c1=O,·,·,101.0,·,·,·
COc1ccccc1NC(=O)Cc1nnc(SCC(=O)NC2CCCCC2)n1C,·,·,96.0,·,·,·
O=C(N/N=C/c1ccccn1)c1ccco1,0.9,2.0,99.0,0.7,6.2,0.4
CCCOc1ccc(CNC(=S)N/N=C/c2ccc([N+](=O)[O-])cc2)cc1,1,4.5,62.0*,0.8,0.3,0.4
SMILES,FLuc stim CS,ABCG2 inh,ABCB6 inh MLPCN,Diaph act CS,FLuc inhib CS,ABCB1 block
O=C(OC1CCOC1=O)C1CCN(S(=O)(=O)c2ccccc2)CC1 (centres undefined),·,·,95.0,·,·,·
COc1cccc(C(=O)O/N=C(\N)c2ccncc2)c1OC,0.9,3.4,100.0,0.9,13.3,-0.1
O=C(CNC(=O)c1ccc2c(c1)OCO2)N/N=C/c1cc(Br)ccc1O,·,·,98.0,·,·,·
Cc1cc(-c2ccc(N3CCOCC3)cc2)nc2ccccc12,0.3,46.6,121.0,0.8,70.6*,1.5
CCc1cnccc1CCC(=O)Nc1ccccc1C,·,·,102.0,·,·,·
CCOCCCNc1nc2c(C)cccn2c(=O)c1/C=C1\SC(=S)N(C(C)CC)C1=O (centres undefined),·,·,i,·,·,·
